Measurements: ChEMBL document CHEMBL4219101, “Discovery of 18β-glycyrrhetinic acid conjugated aminobenzothiazole derivatives as Hsp90-Cdc37 interaction disruptors that inhibit cell migration and reverse drug resistance” (Bioorg Med Chem, 2018)
Active and inactive are the calls of the source. No cut-off for these calls is given here.

Legend:
[1] = Antiproliferative activity against human NCI-460 cells after 48 hrs by MTT assay; assay type: functional, cell-based; details: NCI-460, 48 h
Summary of the method: (§1)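 Cells in log phase seeded at about 1.0 × 10^5 cells/mL in 96-well plates, left 12 h at 37 °C, 5% CO2. Compounds dissolved in DMSO, added at 2.5, 5, 10, 20 and 50 µM, 48 h exposure. Absorbance read at 570/630 nm dual wavelength. Survival expressed relative to negative control. IC50 by Bliss method (n = 5), tests done in triplicate.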

[2] = Inhibition of HSP90/Cdc37 interaction in human doxorubicin-resistant NCI-H460 cells assessed as reduction in cell proliferation after 48 hrs by MTT assay; details: NCI-H460, 48 h; summary of the method: as §1
Homo sapiens = species on record: Homo sapiens; assay: Inhibition of HSP90/Cdc37 interaction assessed as reversal of drug resistance by measuring ratio of IC50 for human doxorubicin-resistant NCI-H460 cells to IC50 for human NCI-H460 cells
Summary of the method: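 Resistance factor is the ratio of IC50 in NCI-H460/DOX cells to IC50 in parental NCI-H460 cells. […] Values are mean ± SD of five separate experiments. Doxorubicin serves as the positive control.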

[3] = Inhibition of His-tagged full-length Hsp90 (unknown origin)/GST-tagged Cdc37M (unknown origin) interaction after 1 hr by HTRF assay; parameters: species or system Homo sapiens
Summary of the method: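 TR-FRET in PBS containing 400 mM KF, pH 7.3. His-tagged full-length Hsp90 and GST-Cdc37M, each 250 nM final, incubated with compound for 1 h at 37 °C. Anti-GST-Cryptate and anti-6His-XL665 then added for a further 0.5 h at 37 °C. Excitation 320 nm, emission 665/620 nm, reported as ratio ×10,000. Negative and blank controls run in each assay.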

HepG2 = assay: Antiproliferative activity against human HepG2 cells after 48 hrs by MTT assay; assay type: functional, cell-based; details: HepG2, 48 h; summary of the method: as §1
HCT-116 = assay: Antiproliferative activity against human HCT116 cells after 48 hrs by MTT assay; assay type: functional, cell-based; details: HCT-116, 48 h; summary of the method: as §1
MCF7 = assay: Antiproliferative activity against human MCF7 cells after 48 hrs by MTT assay; assay type: functional, cell-based; details: MCF7, 48 h; summary of the method: as §1
A549 [4] = assay: Antiproliferative activity against human A549 cells after 48 hrs by MTT assay; assay type: functional, cell-based; details: A549, 48 h; summary of the method: as §1
A549 [5] = assay: Inhibition of Hsp90/Cdc37 interaction in human A549 cells assessed as downregulation of Cdc37 in immunoprecipitated HSP90 complex at 10 uM after 24 hrs by Western blot analysis; assay type: cell-based
Summary of the method: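 A549 cells exposed to 5 and 10 µM for 24 h, geldanamycin 10 µM as comparator. Lysis in 20 mM Tris-HCl pH 7.4, 25 mM NaCl, 2 mM DTT, 20 mM Na2MoO4, 0.1% NP-40 and protease inhibitors. 500 µg protein immunoprecipitated overnight at 4 °C with anti-Hsp90 antibody, captured on protein G agarose, washed five times and boiled. Cdc37 and Hsp90 detected by Western blot, with input also blotted.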

Ratio IC50 (Homo sapiens)	IC50 [3]	IC50 (HepG2)	IC50 (HCT-116)	IC50 (MCF7)	IC50 (A549 [4])	Structure (SMILES)	IC50 [1]	IC50 [2]	inhibition (A549 [5])
7.33						COc1cccc2c1C(=O)c1c(O)c3c(c(O)c1C2=O)C[C@@](O)(C(=O)CO)C[C@@H]3O[C@H]1C[C@H](N)[C@H](O)[C@H](C)O1 [DOXORUBICIN]	5.18 µM	38 µM	
1.13	0.83 µM	12.4 µM	11 µM	8.66 µM	6.09 µM	CCOC(=O)[C@@]1(C)CC[C@]2(C)CC[C@]3(C)C(=CC(=O)[C@@H]4[C@@]5(C)CC[C@H](OC(=O)CCC(=O)Nc6nc7ccc(Cl)cc7s6)C(C)(C)[C@@H]5CC[C@]43C)[C@@H]2C1	10.6 µM	12 µM	
						COC1=C2C[C@@H](C)C[C@H](OC)[C@H](O)[C@@H](C)/C=C(\C)[C@H](OC(N)=O)[C@@H](OC)/C=C\C=C(/C)C(=O)NC(=CC1=O)C2=O			inactive
1.29	1.67 µM	17 µM	15.4 µM	15 µM	13.6 µM	CCOC(=O)[C@@]1(C)CC[C@]2(C)CC[C@]3(C)C(=CC(=O)[C@@H]4[C@@]5(C)CC[C@H](OC(=O)CCC(=O)Nc6nc7c(Cl)cccc7s6)C(C)(C)[C@@H]5CC[C@]43C)[C@@H]2C1	14 µM	18.1 µM	
	> 100 µM	> 100 µM	> 100 µM	> 100 µM	> 100 µM	CC(=O)O[C@H]1CC[C@]2(C)[C@H]3C(=O)C=C4[C@@H]5C[C@@](C)(C(=O)Nc6nc7c(F)cccc7s6)CC[C@]5(C)CC[C@@]4(C)[C@]3(C)CC[C@H]2C1(C)C			
	77.6 µM	73.1 µM	68.5 µM	66.7 µM	62.6 µM	CC(=O)O[C@H]1CC[C@]2(C)[C@H]3C(=O)C=C4[C@@H]5C[C@@](C)(C(=O)Nc6nc7ccc(Cl)cc7s6)CC[C@]5(C)CC[C@@]4(C)[C@]3(C)CC[C@H]2C1(C)C			
	45.7 µM	45.6 µM	42.5 µM	41.2 µM	36.5 µM	CC1(C)[C@@H](O)CC[C@]2(C)[C@H]3C(=O)C=C4[C@@H]5C[C@@](C)(C(=O)Nc6nc7c(F)cccc7s6)CC[C@]5(C)CC[C@@]4(C)[C@]3(C)CC[C@@H]12			
	36.9 µM	21.8 µM	16.3 µM	16.5 µM	22.8 µM	CC1(C)[C@@H](O)CC[C@]2(C)[C@H]3C(=O)C=C4[C@@H]5C[C@@](C)(C(=O)Nc6nc7ccc(Cl)cc7s6)CC[C@]5(C)CC[C@@]4(C)[C@]3(C)CC[C@@H]12			
	90.1 µM	85.6 µM	> 100 µM	81.2 µM	75.5 µM	COc1ccc2nc(NC(=O)[C@@]3(C)CC[C@]4(C)CC[C@]5(C)C(=CC(=O)[C@@H]6[C@@]7(C)CC[C@H](OC(C)=O)C(C)(C)[C@@H]7CC[C@]65C)[C@@H]4C3)sc2c1			
	> 100 µM	> 100 µM	> 100 µM	> 100 µM	> 100 µM	CC(=O)O[C@H]1CC[C@]2(C)[C@H]3C(=O)C=C4[C@@H]5C[C@@](C)(C(=O)Nc6nc7c(Br)cccc7s6)CC[C@]5(C)CC[C@@]4(C)[C@]3(C)CC[C@H]2C1(C)C			
	81.9 µM	86 µM	76.8 µM	78.1 µM	69.7 µM	CC(=O)O[C@H]1CC[C@]2(C)[C@H]3C(=O)C=C4[C@@H]5C[C@@](C)(C(=O)Nc6nc7ccc(Br)cc7s6)CC[C@]5(C)CC[C@@]4(C)[C@]3(C)CC[C@H]2C1(C)C			
	89.5 µM	88 µM	80.7 µM	71.4 µM	75.4 µM	CC1(C)[C@@H](O)CC[C@]2(C)[C@H]3C(=O)C=C4[C@@H]5C[C@@](C)(C(=O)Nc6nc7ccccc7s6)CC[C@]5(C)CC[C@@]4(C)[C@]3(C)CC[C@@H]12			
	5.07 µM	19 µM	15.9 µM	16.1 µM	14.2 µM	CCOC(=O)[C@@]1(C)CC[C@]2(C)CC[C@]3(C)C(=CC(=O)[C@@H]4[C@@]5(C)CC[C@H](OC(=O)CCC(=O)Nc6nc7ccc(Br)cc7s6)C(C)(C)[C@@H]5CC[C@]43C)[C@@H]2C1			
	14.9 µM	27.5 µM	23.6 µM	22.5 µM	19.1 µM	CCOC(=O)[C@@]1(C)CC[C@]2(C)CC[C@]3(C)C(=CC(=O)[C@@H]4[C@@]5(C)CC[C@H](OC(=O)CCC(=O)Nc6nc7ccc(C)cc7s6)C(C)(C)[C@@H]5CC[C@]43C)[C@@H]2C1			
1.17	9.09 µM	25.8 µM	22.3 µM	20.5 µM	18.8 µM	CCOC(=O)[C@@]1(C)CC[C@]2(C)CC[C@]3(C)C(=CC(=O)[C@@H]4[C@@]5(C)CC[C@H](OC(=O)CCC(=O)Nc6nc7ccccc7s6)C(C)(C)[C@@H]5CC[C@]43C)[C@@H]2C1	16.4 µM	19.2 µM	
	62.4 µM	60.1 µM	54.2 µM	52.7 µM	51.1 µM	COc1ccc2nc(NC(=O)[C@@]3(C)CC[C@]4(C)CC[C@]5(C)C(=CC(=O)[C@@H]6[C@@]7(C)CC[C@H](O)C(C)(C)[C@@H]7CC[C@]65C)[C@@H]4C3)sc2c1			
1.23	1.05 µM	12.5 µM	10.1 µM	10.9 µM	9.07 µM	CCOC(=O)[C@@]1(C)CC[C@]2(C)CC[C@]3(C)C(=CC(=O)[C@@H]4[C@@]5(C)CC[C@H](OC(=O)CCC(=O)Nc6nc7c(F)cccc7s6)C(C)(C)[C@@H]5CC[C@]43C)[C@@H]2C1	12.5 µM	15.4 µM	
	> 100 µM	86.3 µM	74.7 µM	74.5 µM	76 µM	COc1cccc2sc(NC(=O)[C@@]3(C)CC[C@]4(C)CC[C@]5(C)C(=CC(=O)[C@@H]6[C@@]7(C)CC[C@H](O)C(C)(C)[C@@H]7CC[C@]65C)[C@@H]4C3)nc12			
	78.4 µM	94.5 µM	91.2 µM	74.8 µM	84.2 µM	CC1(C)[C@@H](O)CC[C@]2(C)[C@H]3C(=O)C=C4[C@@H]5C[C@@](C)(C(=O)O)CC[C@]5(C)CC[C@@]4(C)[C@]3(C)CC[C@@H]12 [ENOXOLONE]			
	54.3 µM	65.6 µM	> 100 µM	71.2 µM	85.5 µM	CC(=O)O[C@H]1CC[C@]2(C)[C@H]3C(=O)C=C4[C@@H]5C[C@@](C)(C(=O)Nc6nc7ccc(F)cc7s6)CC[C@]5(C)CC[C@@]4(C)[C@]3(C)CC[C@H]2C1(C)C			
	32.3 µM	36.4 µM	31.5 µM	31.1 µM	32.2 µM	CC1(C)[C@@H](O)CC[C@]2(C)[C@H]3C(=O)C=C4[C@@H]5C[C@@](C)(C(=O)Nc6nc7ccc(F)cc7s6)CC[C@]5(C)CC[C@@]4(C)[C@]3(C)CC[C@@H]12			
	> 100 µM	> 100 µM	> 100 µM	> 100 µM	> 100 µM	CC(=O)O[C@H]1CC[C@]2(C)[C@H]3C(=O)C=C4[C@@H]5C[C@@](C)(C(=O)Nc6nc7c(C)cccc7s6)CC[C@]5(C)CC[C@@]4(C)[C@]3(C)CC[C@H]2C1(C)C			
	> 100 µM	> 100 µM	> 100 µM	> 100 µM	> 100 µM	CC(=O)O[C@H]1CC[C@]2(C)[C@H]3C(=O)C=C4[C@@H]5C[C@@](C)(C(=O)Nc6nc7ccc(C)cc7s6)CC[C@]5(C)CC[C@@]4(C)[C@]3(C)CC[C@H]2C1(C)C			
	41.3 µM	39.5 µM	37.4 µM	33.8 µM	33.4 µM	CC1(C)[C@@H](O)CC[C@]2(C)[C@H]3C(=O)C=C4[C@@H]5C[C@@](C)(C(=O)Nc6nc7ccc(Br)cc7s6)CC[C@]5(C)CC[C@@]4(C)[C@]3(C)CC[C@@H]12			
